The list is not random: actives were taken first. Their share in the collection is about 2%.
14-3-3 Bad PPI: disrupts binding of bovine 14-3-3 zeta to phospho-Bad peptide; 0.71% of 220,000 active; P63103; inhibition, % at 21.7 µM; AID 781; TR-FRET 14-3-3zeta/Dy647-pBad peptide displacement, 1 h;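 active = inhibition above about 70%, limit read from the data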;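 note: 0% = full 14-3-3 plus peptide FRET controls and 100% = background without 14-3-3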
Target sequence (P63103 whole entry, looked up): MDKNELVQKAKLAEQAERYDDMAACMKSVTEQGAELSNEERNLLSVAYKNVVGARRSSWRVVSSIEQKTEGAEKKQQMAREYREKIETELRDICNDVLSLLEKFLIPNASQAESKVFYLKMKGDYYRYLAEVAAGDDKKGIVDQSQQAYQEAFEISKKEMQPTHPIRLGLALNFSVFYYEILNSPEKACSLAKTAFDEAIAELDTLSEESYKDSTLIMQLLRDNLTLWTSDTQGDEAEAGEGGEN
eIF4E-4G inh: inhibitors of eIF4E and eIF4G interaction in translation initiation; inhibition, % at 21.7 µM; 0.37% of 220,000 active; AID 782; TR-FRET eIF4E-eIF4GI(517-606) binding, 2 h;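 note: 0% = full FRET control wells and 100% = background wells lacking eIF4GI fragment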
p47phox inh: inhibitors of human p47phox binding; p47phox/p22phox peptide binding, fluorescence polarization, 2 h; inhibition, % at 24.7 µM; 0.53% of 220,000 active; AID 1274;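 note: 0% = p47phox with labelled peptide and 100% = labelled peptide alone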
Target sequence (P14598 whole entry, looked up): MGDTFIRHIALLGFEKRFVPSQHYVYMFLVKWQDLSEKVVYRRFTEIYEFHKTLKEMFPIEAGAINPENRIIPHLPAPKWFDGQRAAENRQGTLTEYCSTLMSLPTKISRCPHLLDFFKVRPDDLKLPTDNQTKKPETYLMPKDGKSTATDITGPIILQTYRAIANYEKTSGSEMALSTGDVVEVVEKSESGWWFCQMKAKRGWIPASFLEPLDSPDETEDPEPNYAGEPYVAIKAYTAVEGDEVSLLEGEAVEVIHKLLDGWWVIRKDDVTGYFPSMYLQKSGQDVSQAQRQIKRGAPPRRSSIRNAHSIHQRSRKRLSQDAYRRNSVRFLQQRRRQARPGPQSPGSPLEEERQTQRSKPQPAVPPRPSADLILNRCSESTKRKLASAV
Hck Nef HTS: human Hck-Nef kinase inhibition. P08631. Recombinant Hck-YEEI plus Nef, Z-Lyte FRET kinase assay. inhibition, % at 20 µM. 0.68% of 220,000 active. AID 463187;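 active = Hck-Nef kinase inhibition above about 50%, limit read from the data; inactive = inhibition below that limit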;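 note: 0% = DMSO with Hck plus Nef and 100% = Hck alone without Nef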
Diaph act CS: diaphorase activation or chemical reduction counter-screen; 0.005% of 190,000 active; Diaphorase/resazurin coupled assay, resorufin fluorescence, 16 min; hits give high values; 1 = vehicle wells, 0 = NADH-free wells; AID 1229; activation factor at 20 µM;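 active = diaphorase activity raised at least twofold by the compound at 20 µM; inactive = activation factor below 2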
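Assay system: bacterial diaphorase enzyme (C. kluyveri) / Input: enzyme 0.07 U/mL final / Medium: 50 mM HEPES pH 7.4 with 4.542 mM MgCl2, 0.005% Tween 20 / Doses: single compound dose of 20 µM, 1% DMSO final / Incubation: 16 min enzyme reaction, ambient temperature / Signal: fluorescence, excitation 544 nm and emission 590 nm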
An asterisk follows results filed as active; / = no result shown; + = active, no number; [ ] = remark or other dose.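 Rule for the calls, unless noted: active = inhibition above about 30% (limit read from the data); inactive = the rest.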

SMILES	14-3-3 Bad PPI	eIF4E-4G inh	p47phox inh	Hck Nef HTS	Diaph act CS
C=CCNC(=O)c1onc(CSc2cccc(OC)c2)c1C(=O)O	17.8	1.2	31.9*	0.6	1
O=C(CN1C(=O)COc2ccc(Cl)cc21)Nc1ccc2c(c1)OCCO2	17.6	5.7	-7.8	0.8	0.9
Cc1cccn2c(=O)c3cc(C#N)c(=O)n(CC4CCCO4)c3nc12 (configuration not stated)	17.3	9.0	19.3	+	0.8
O=C(C1CCCN(Cc2cccc(F)c2)C1)N1CCCCC1 (configuration not stated)	86.2*	-6.8	2.2	1.1	0.8
Cc1cccc(C2N=C(N)Nc3nc4ccccc4n32)c1 (configuration not stated)	-7.9	1.2	-8.3	18.5	/
CC(=O)CSc1nnc(-c2cnccn2)n1-c1ccccc1	-1.2	-4.3	39.7*	0.6	0.9
CCn1c(C2CC(=O)N(Cc3ccccc3)C2)nc2ccccc21 (configuration not stated)	14.2	51.9*[fluorescence artefact?]	1.2	0.1	0.9
CCOCCCNC(=S)NCCCNc1nc2cc3c(cc2cc1C#N)OCO3	5.2	-7.6	-4.9	20.6	1
Cc1ccc(-c2nn(-c3ccccc3)cc2C=C2C(=O)CC(C)(C)CC2=O)cc1	9.0	2.4	-21.4	0.5	0.8
CCOC(=O)c1c(C)nc2sc3c(=O)n(-c4ccc(C(C)=O)cc4)cnc3c2c1-c1ccc(Cl)cc1	11.5	-2.7	-12.8	-1.5	0.9
Cc1ccc(CNC(=O)CNC(=S)N(Cc2ccccc2)Cc2ccccc2F)cc1	-1.0	2.7	-2.6	-37.4	0.8
CCOC(=O)c1c(C)nc2sc3c(=O)n(-c4ccc(C(C)=O)cc4)nnc3c2c1-c1ccc(Cl)cc1	-7.3	-16.5	59.6*	0.2	0.8
COC1=C/C(=C/c2c(N)n3nc(-c4ccc(C)cc4)sc3nc2=O)C=CC1=O	72.2*	22.0	-124.6	-8.1	0.8
CN(C)c1oc(/C=C/c2ccccc2)nc1C#N	12.5	6.7	-19.7	70.8*	0.9
Cn1c(N)c(S(=O)(=O)N2CCN(Cc3ccccc3)CC2)c(=O)n(C)c1=O	10.6	-0.6	6.0	18.5	0.9
Oc1cccc(C(O)CNCc2ccc(-c3ccccc3)cc2)c1 (configuration not stated)	77.4*	1.2	-23.9	16.1	0.9
O=C1C=C(N2CCCCC2)C2(CCCCC2)O1	-5.9	-0.1	4.0	-20.3	0.9
COC(=O)c1cc(C(=O)OC)cc(N2C(=O)CC(NNC(=O)c3ccc(C)cc3)C2=O)c1 (configuration not stated)	2.8	2.0	129.6*	3.1	0.9
CC(C)NC(=O)CCn1c(=S)oc2ccccc21	12.3	-5.1	0.6	8.6	1
COc1cccc(CNC(=O)C23CN(Cc4ccccc4)CC2C(c2ccc([N+](=O)[O-])cc2)=NO3)c1 (configuration not stated)	71.3*	-3.6	-2.7	2.7	0.8
COCCCNC(=O)c1cc(C(=O)c2ccccc2Br)c[nH]1	-16.2	2.8	-6.2	19.4	1
CCC(c1nnnn1CCOC)N1CCN(Cc2ccccc2OC)CC1 (configuration not stated)	87.8*	-1.6	-3.1	-0.1	0.9
O=C(O)CC(NNC(=O)c1ccccc1)C(=O)Nc1ccc([N+](=O)[O-])cc1 (configuration not stated)	-5.6	-3.5	-8.1	32.0	/
COc1cc(/C=C(\C#N)c2nc3ccccc3[nH]2)cc(OC)c1O	-2.3	30.0*	-222.0	23.2	0.5
COc1cc2c(-c3ccc(O)cc3)nc3c(c(C)nn3-c3ccccc3)c2cc1OC	54.1	38.8*	34.1*	3.3	0.8
SMILES	14-3-3 Bad PPI	eIF4E-4G inh	p47phox inh	Hck Nef HTS	Diaph act CS
CN(C)CCCNC(=S)NCCNc1nc2cc3c(cc2cc1C#N)OCO3	-7.3	-5.5	-4.0	51.0*	1
Nc1nc(COc2ccccc2C=O)nc(Nc2ccccc2)n1	9.1	96.7*	-2.6	22.3	/
CCOC(=O)Nc1ccc(C)cc1NC(=O)OCC	8.5	8.1	-13.0	0.4	0.9
CCC1C(=O)CC(c2ccco2)NC1c1ccco1 (configuration not stated)	35.0	0.5	-14.0	7.1	0.9
C1CCN=C(Nc2nn[nH]n2)CC1	70.6*	6.4	-12.8	6.9	0.9
C=CCn1c(SCC(=O)Nc2cc(C)on2)nc2sc3c(c2c1=O)CCCC3	9.6	-2.9	6.0	8.9	1
Cc1c(-c2ccncc2)oc2ccc(Br)cc2c1=O	4.4	6.7	-6.2	4.2	0.9
Nc1c(C(=O)NCCN2CCOCC2)c2nc3ccccc3nc2n1-c1cccc(F)c1	51.8	9.3	-9.1	17.8	0.8
CCn1cc(CN2CCCC(C(=O)c3ccc(-c4ccccc4)cc3)C2)cn1 (configuration not stated)	31.9	0.7	-25.8	17.4	1.1
Cc1cccn2c(=O)c3cc(C(=O)NC(C)c4ccccc4)c(=N)n(CCCn4ccnc4)c3nc12 (configuration not stated)	-10.2	-3.7	-12.6	+	/
O=C(C(Cc1ccccc1)n1cccc1)N1CCN(c2ccccc2)CC1 (configuration not stated)	-0.3	-1.3	-2.2	0.6	0.9
CC(C)(O)C1Cc2cc(/C=C/C(=O)O)c(O)cc2O1 (configuration not stated)	31.6	61.9*	84.8*	16.4	0.7
CCOCCCN(C(=O)Cn1nnc(-c2ccc(C)o2)n1)C(C(=O)NCC1CCCO1)c1ccc(F)cc1 (configuration not stated)	0.4	-0.6	-4.5	9.3	/
CCOc1ccc(-n2c(SCC(=O)Nc3ccc(Br)cc3)nc3n[nH]c(C)c3c2=N)cc1	39.8	10.5	40.5*	23.5	0.9
CCOC(=O)c1c(CSC(=N)N)n(-c2ccc(Br)cc2)c2cc(Br)c(OC(C)=O)cc12	95.7*[fluorescence artefact?]	37.1*[fluorescence artefact?]	92.7*	0.4	1.8
O=C(Cc1ccc(Cl)cc1)c1c[nH]c(C(=O)NCCCN2CCOCC2)c1	-3.1	-2.0	-6.0	-1.6	1.2
CCN(CC)CCn1c(NCc2ccccn2)nc2ccccc21	77.1*	-5.1	-10.9	1.5	1
COc1ccc(OCC(=O)Nc2cc(-c3nn(C)c(=O)c4ccccc34)ccc2N2CCOCC2)cc1	3.3	-13.6	7.2	10.9	/
Cn1c(=O)c2c(=O)cc(NNC(=O)CC#N)[nH]c2n(C)c1=O	-18.3	-2.4	-4.9	19.0	0.9
O=C(NNS(=O)(=O)c1ccccc1[N+](=O)[O-])c1ccc(F)cc1	-8.6	-1.6	0.6	20.0	0.9
CCOC(=O)C1=C(O)CSC1=Nc1ccccc1	-2.7	-5.7	-45.6	1.2	0.9
Cc1cccn2c(=O)c3cc(C#N)c(=N)n(Cc4ccncc4)c3nc12	5.1	0.6	-1.3	-0.7	0.9
CCN1CCCc2cc(CN(CCN3CCOCC3)C(=S)Nc3ccc(C)cc3)ccc21	-7.4	-0.3	-19.3	-18.5	1
CCc1ccc2nc(NC(=O)Cn3cnc4ccccc4c3=O)sc2c1	0.2	20.4	-8.3	55.1*	1.1

Source: PubChem
